Experimental data from ChEMBL document CHEMBL2346505, “Pyranoflavones: a group of small-molecule probes for exploring the active site cavities of cytochrome P450 enzymes 1A1, 1A2, and 1B1” (J Med Chem, 2013).

What was measured:
Type in all cases: ADME
Cytochrome P450 2B1 = target: T1, Cytochrome P450 2B1 (Rattus norvegicus, UniProt P00176); experiment: Inhibition of CYP2B1 (unknown origin)-mediated depentylation of resorufin pentyl ether after 5 mins by spectrofluorimetric analysis
T1 sequence (P00176 whole entry): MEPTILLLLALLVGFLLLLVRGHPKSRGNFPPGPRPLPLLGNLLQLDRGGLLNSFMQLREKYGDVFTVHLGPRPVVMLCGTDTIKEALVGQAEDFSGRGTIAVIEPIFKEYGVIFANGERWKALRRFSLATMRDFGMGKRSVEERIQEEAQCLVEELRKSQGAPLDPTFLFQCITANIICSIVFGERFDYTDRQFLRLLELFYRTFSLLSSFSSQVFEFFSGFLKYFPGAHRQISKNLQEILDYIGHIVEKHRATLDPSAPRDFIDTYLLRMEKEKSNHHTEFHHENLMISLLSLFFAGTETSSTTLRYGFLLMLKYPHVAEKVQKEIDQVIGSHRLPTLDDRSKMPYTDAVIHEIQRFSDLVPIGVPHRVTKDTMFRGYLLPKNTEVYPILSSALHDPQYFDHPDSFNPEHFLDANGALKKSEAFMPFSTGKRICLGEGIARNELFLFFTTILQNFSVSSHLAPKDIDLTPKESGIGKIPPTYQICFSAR
Procedure, shortened: (§1)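 Microsomal P450 (final 5 nM) in 0.1 M potassium phosphate pH 7.6 with MgCl2; resorufin ether or coumarin substrate final 5 μM from DMSO stock; inhibitor added in DMSO, DMSO alone for controls. Reaction started with NADPH regenerating system (NADP+, glucose 6-phosphate, G6P dehydrogenase) at 37 °C; product formation followed fluorimetrically as progress curves.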

Cytochrome P450 2A6 = target: T2, Cytochrome P450 2A6 (Homo sapiens, UniProt P11509); experiment: Inhibition of CYP2A6 (unknown origin)-mediated coumarin 7-hydroxylation after 5 mins by spectrofluorimetric analysis; procedure, shortened: as §1
T2 sequence (P11509 whole entry): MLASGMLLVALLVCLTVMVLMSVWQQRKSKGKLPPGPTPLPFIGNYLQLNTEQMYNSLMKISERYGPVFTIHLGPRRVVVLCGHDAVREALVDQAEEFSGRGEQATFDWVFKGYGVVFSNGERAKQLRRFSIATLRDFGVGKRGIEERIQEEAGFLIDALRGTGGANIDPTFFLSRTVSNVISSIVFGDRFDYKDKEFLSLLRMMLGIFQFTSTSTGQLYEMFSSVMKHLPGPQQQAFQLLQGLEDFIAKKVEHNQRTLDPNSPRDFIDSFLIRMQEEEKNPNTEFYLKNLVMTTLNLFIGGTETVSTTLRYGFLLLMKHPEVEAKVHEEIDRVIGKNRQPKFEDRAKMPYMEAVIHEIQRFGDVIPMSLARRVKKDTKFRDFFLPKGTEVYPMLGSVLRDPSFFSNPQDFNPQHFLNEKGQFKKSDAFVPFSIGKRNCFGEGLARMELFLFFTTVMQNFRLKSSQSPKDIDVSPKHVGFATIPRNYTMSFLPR

Cytochrome P450 1A2 [1] = target: T3, Cytochrome P450 1A2 (Homo sapiens, UniProt P05177); experiment: Inhibition of CYP1A2 (unknown origin)-mediated demethylation of resorufin methyl ether after 5 mins by spectrofluorimetric analysis; procedure, shortened: as §1
T3 sequence (P05177 whole entry): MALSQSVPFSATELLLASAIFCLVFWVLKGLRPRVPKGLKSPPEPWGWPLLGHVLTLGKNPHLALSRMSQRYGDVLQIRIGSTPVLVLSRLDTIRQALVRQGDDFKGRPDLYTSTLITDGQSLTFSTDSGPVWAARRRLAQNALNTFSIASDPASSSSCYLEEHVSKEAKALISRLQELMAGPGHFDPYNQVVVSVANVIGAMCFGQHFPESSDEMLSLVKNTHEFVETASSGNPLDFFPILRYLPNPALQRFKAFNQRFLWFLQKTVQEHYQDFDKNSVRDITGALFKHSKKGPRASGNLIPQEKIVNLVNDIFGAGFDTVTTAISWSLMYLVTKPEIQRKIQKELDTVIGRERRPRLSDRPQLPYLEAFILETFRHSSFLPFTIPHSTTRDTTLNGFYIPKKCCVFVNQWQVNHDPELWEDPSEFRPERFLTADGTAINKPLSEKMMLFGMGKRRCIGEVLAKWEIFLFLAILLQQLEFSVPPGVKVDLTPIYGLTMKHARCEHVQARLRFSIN

CYP1A2 / CYP1A1 = experiment: Selectivity ratio of IC50 for CYP1A2 (unknown origin) to IC50 for CYP1A1 (unknown origin); conditions: human; read-out: Ratio IC50
Cytochrome P450 1A1 [2] = target: T4, Cytochrome P450 1A1 (Homo sapiens, UniProt P04798); experiment: Inhibition of CYP1A1 (unknown origin)-mediated deethylation of resorufin ethyl ether after 5 mins by spectrofluorimetric analysis; procedure, shortened: as §1
T4 sequence (P04798 whole entry): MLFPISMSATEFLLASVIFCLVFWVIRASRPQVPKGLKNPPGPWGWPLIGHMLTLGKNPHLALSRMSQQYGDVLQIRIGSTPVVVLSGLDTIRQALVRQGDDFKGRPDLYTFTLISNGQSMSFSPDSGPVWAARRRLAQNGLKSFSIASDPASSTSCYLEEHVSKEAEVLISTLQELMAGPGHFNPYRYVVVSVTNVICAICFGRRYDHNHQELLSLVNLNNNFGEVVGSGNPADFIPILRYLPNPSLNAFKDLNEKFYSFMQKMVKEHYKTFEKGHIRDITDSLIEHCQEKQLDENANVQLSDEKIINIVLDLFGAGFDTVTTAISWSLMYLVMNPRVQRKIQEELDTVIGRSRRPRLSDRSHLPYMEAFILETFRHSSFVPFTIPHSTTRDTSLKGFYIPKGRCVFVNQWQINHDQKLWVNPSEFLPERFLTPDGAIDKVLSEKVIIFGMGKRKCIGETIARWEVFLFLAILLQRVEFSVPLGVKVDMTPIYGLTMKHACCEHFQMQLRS

Cytochrome P450 1B1 = target: T5, Cytochrome P450 1B1 (Homo sapiens, UniProt Q16678); experiment: Inhibition of CYP1B1 (unknown origin)-mediated deethylation of resorufin ethyl ether after 5 mins by spectrofluorimetric analysis; procedure, shortened: as §1
T5 sequence (Q16678 whole entry): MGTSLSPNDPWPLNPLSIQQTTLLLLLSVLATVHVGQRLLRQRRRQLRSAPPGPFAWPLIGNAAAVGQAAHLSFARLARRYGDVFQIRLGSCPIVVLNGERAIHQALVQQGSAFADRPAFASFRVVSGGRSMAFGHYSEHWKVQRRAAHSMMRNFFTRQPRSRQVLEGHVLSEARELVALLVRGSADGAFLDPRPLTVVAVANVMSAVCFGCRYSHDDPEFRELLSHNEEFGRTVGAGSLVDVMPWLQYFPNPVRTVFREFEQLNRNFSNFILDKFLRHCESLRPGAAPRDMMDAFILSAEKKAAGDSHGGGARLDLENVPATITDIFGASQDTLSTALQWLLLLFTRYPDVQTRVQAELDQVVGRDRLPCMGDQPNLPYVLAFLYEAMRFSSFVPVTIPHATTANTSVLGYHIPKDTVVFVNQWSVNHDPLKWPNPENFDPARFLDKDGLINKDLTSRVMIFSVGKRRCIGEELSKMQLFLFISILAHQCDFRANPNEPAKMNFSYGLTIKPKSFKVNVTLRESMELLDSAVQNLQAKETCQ

CYP1A2 = target: T6, CYP1A2 (Homo sapiens, UniProt P05177); experiment: (§2) Irreversible inhibition of CYP1A2 (unknown origin)-mediated demethylation of resorufin methyl ether after 5 mins by spectrofluorimetric analysis; conditions: human, probe resorufin methyl ether
T6 sequence (P05177 whole entry): T3 sequence (P05177 whole entry)

Cytochrome P450 1A2 [3] = target: T3, Cytochrome P450 1A2; experiment: as §2
CYP1A1 = target: T7, CYP1A1 (Homo sapiens, UniProt P04798); experiment: (§3) Irreversible inhibition of CYP1A1 (unknown origin)-mediated deethylation of resorufin ethyl ether after 5 mins by spectrofluorimetric analysis; conditions: human, probe resorufin ethyl ether
T7 sequence (P04798 whole entry): T4 sequence (P04798 whole entry)

Cytochrome P450 1A1 [4] = target: T4, Cytochrome P450 1A1; experiment: as §3
CYP1B1 over CYP1A1 = experiment: Selectivity ratio for CYP1B1 (unknown origin) over CYP1A1 (unknown origin); conditions: human
Procedure, shortened: (§4)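 Ratio of IC50 values from fluorimetric dealkylation assays: resorufin ethyl ether deethylation (1A1, 1B1), resorufin methyl ether demethylation (1A2). Microsomal P450 5 nM final, substrate 5 μM final, 0.1 M potassium phosphate pH 7.6 with MgCl2, NADPH-regenerating system, 37 °C. Inhibitor 0.1–100 μM in DMSO. IC50s from progress curves, three independent experiments.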

CYP1B1 over CYP1A2 = experiment: Selectivity ratio for CYP1B1 (unknown origin) over CYP1A2 (unknown origin); conditions: human; procedure, shortened: as §4
Cytochrome P450 1A1 [5] = target: T4, Cytochrome P450 1A1; experiment: Inhibition of CYP1A1 (unknown origin)-mediated deethylation of resorufin ethyl ether at 0.1 uM after 5 mins by spectrofluorimetric analysis
Procedure, shortened: (§5)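 Fluorimetric dealkylation of resorufin ether (ethyl for 1A1/1B1, methyl for 1A2) by microsomal P450 (final 5 nM), substrate final 5 μM, in 0.1 M potassium phosphate pH 7.6 with MgCl2 at 37 °C. Reaction started with NADPH regenerating system. Test compound at 0.1 μM in DMSO; activity compared with DMSO-only control.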

CYP1B1 = target: T8, CYP1B1 (Homo sapiens, UniProt Q16678); experiment: Inhibition of CYP1B1 (unknown origin) dealkylation activity at 0.1 uM after 5 mins by spectrofluorimetric analysis relative to control; procedure, shortened: as §5
T8 sequence (Q16678 whole entry): T5 sequence (Q16678 whole entry)

Cytochrome P450 1A2 [6] = target: T3, Cytochrome P450 1A2; experiment: Inhibition of CYP1A2 (unknown origin)-mediated demethylation of resorufin methyl ether at 0.1 uM after 5 mins by spectrofluorimetric analysis; procedure, shortened: as §5

| IC50 (Cytochrome P450 2B1) [µM] | IC50 (Cytochrome P450 2A6) [µM] | IC50 (Cytochrome P450 1A2 [1]) [µM] | IC50 (Cytochrome P450 1A1 [2]) [µM] | inhibition (INH) (Cytochrome P450 1B1) | Structure (SMILES) | further results |
| --- | --- | --- | --- | --- | --- | --- |
| > 25 | > 25 | 1.13 | 0.32 | Active | O=c1cc(-c2ccccc2)oc2ccc3c(c12)OCC=C3 | selectivity ratio (CYP1A2 / CYP1A1): 3.5 |
| > 25 | > 25 | 0.76 | 0.15 | Active | O=c1cc(-c2ccccc2)oc2ccc3c(c12)C=CCO3 | selectivity ratio (CYP1A2 / CYP1A1): 5 |
| > 25 | > 25 | – | 0.27 | Active | O=c1cc(-c2ccccc2)oc2c3c(ccc12)OCC=C3 | – |
| 6.62 | > 25 | – | – | Active | O=c1cc(-c2ccc3c(c2)C=CCO3)oc2ccccc12 | – |
| > 25 | > 25 | 0.089 | 0.35 | Active | C#CCOc1cc(O)c2c(=O)cc(-c3ccccc3)oc2c1 | – |
| > 25 | > 25 | – | 0.11 | Active | O=c1cc(-c2ccccc2)oc2c3c(cc(O)c12)OCC=C3 | – |
| > 25 | > 25 | – | – | Active | O=c1cc(-c2ccccc2)oc2cc3c(c(O)c12)C=CCO3 | – |
| 4.08 | > 25 | – | – | Active | C#CCOc1cccc(-c2cc(=O)c3c(O)cccc3o2)c1 | kinact at 5 min (CYP1A2): 0.000367 s⁻¹; Ki (Cytochrome P450 1A2 [3]): 0.071 µM; kinact at 5 min (CYP1A1): 0.00317 s⁻¹; Ki (Cytochrome P450 1A1 [4]): 0.13 µM |
| > 25 | > 25 | – | – | Active | O=c1cc(-c2cccc3c2C=CCO3)oc2cccc(O)c12 | – |
| > 25 | > 25 | – | – | Active | O=c1cc(-c2ccc3c(c2)OCC=C3)oc2cccc(O)c12 | – |
| > 25 | > 25 | > 20 | – | Active | C#CCOc1ccc(-c2cc(=O)c3c(O)cccc3o2)cc1 | selectivity ratio (CYP1B1 over CYP1A1): 100; selectivity ratio (CYP1B1 over CYP1A2): > 250; inhibition (INH) (Cytochrome P450 1A1 [5]): Not Active; inhibition at 5 min, 0.1 µM (CYP1B1): 50%; inhibition (INH) (Cytochrome P450 1A2 [6]): Not Active |
| > 25 | > 25 | – | – | Active | O=c1cc(-c2ccc3c(c2)C=CCO3)oc2cccc(O)c12 | – |
| – | – | 0.6 | 0.041 | – | C#CCOc1ccc(-c2cc(=O)c3c(ccc4ccccc43)o2)cc1 | selectivity ratio (CYP1A2 / CYP1A1): 5 |
| 7.12 | > 25 | – | – | Active | O=c1cc(-c2cccc3c2C=CCO3)oc2ccccc12 [2'H,4H-[2,5'-BICHROMEN]-4-ONE] | – |
| 6.29 | > 25 | – | – | Active | O=c1cc(-c2cccc3c2OCC=C3)oc2ccccc12 [2'H,4H-[2,8'-BICHROMEN]-4-ONE] | – |
| 13 | > 25 | – | 0.043 | Active | O=c1cc(-c2ccccc2)oc2c1ccc1ccccc12 [ALPHA-NAPHTHOFLAVONE] | – |
| > 25 | > 25 | 0.47 | 0.054 | Active | O=c1cc(-c2ccccc2)oc2ccc3ccccc3c12 [BETA-NAPHTHOFLAVONE] | selectivity ratio (CYP1A2 / CYP1A1): 5 |
| > 25 | > 25 | – | – | Active | O=c1cc(-c2ccccc2)oc2cc(O)cc(O)c12 [CHRYSIN] | – |
